From ChEMBL document CHEMBL1135597, “A thymidine phosphorylase-stable analogue of BVDU with significant antiviral activity” (J Med Chem, 2002) come the findings set out here.

Test [1] relates to E6SM. Kind of test: […] in E6SM cell cultures of human embryonic skin-muscle. It counts as functional. For orientation: Protection from cytopathic effect is a common read-out in antiviral testing.
The test system of test [2] is Human alphaherpesvirus 1. Kind of test: Inhibitory activity against HSV-1 (McIntyre) replication in E6SM cell cultures of human embryonic skin-muscle. Type of test: functional, organism-based. The settings on record: Human alphaherpesvirus 1, E6SM. The essentials:
(§1)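 Confluent human embryonic skin-muscle (E6SM) cell cultures were infected with 100 CCID50 of virus. After 1 h adsorption, residual virus was removed and cultures were incubated with test compound at varying concentrations […]. Cytopathicity was scored once complete in infected control cultures. EC50 is the concentration that inhibits virus-induced cytopathicity by 50%.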

A short description of test [3]: Inhibitory activity against HSV-1 (KOS) replication in E6SM cell cultures of human embryonic skin-muscle. It counts as functional, cell-based. The settings on record: Human alphaherpesvirus 1, E6SM. In short, it runs like this:
as §1

Test [4] in a line: Inhibitory activity against TK-deficient HSV-1 (KOS) replication in E6SM cell cultures of human embryonic skin-muscle. Type of test: functional, cell-based. To be noted: Human alphaherpesvirus 1, E6SM. In short, it runs like this: as §1
Test [5] concerns Human alphaherpesvirus 1. Kind of test: Inhibitory activity against HSV-1 (F) replication in E6SM cell cultures of human embryonic skin-muscle. It counts as functional, organism-based. To be noted: Human alphaherpesvirus 1, E6SM. In short, it runs like this:
as §1

Test [6] relates to Vaccinia virus. Kind of test: Inhibitory activity against vaccinia virus (VV) replication in E6SM cell cultures of human embryonic skin-muscle. It counts as functional, organism-based. The settings on record: Orthopoxvirus vaccinia. The essentials:
as §1

For test [7], the system named is Vesicular stomatitis virus. Kind of test: Inhibitory activity against vesicular stomatitis virus (VSV) replication in E6SM cell cultures of human embryonic skin-muscle. Type of test: functional, organism-based. The essentials: as §1

In brackets after ≈: the same amount, converted by molar mass. Bounds are passed on as bounds.

As to `NC(=O)c1ncn([C@@H]2O[C@H](CO)[C@@H](O)[C@H]2O)n1` [RIBAVIRIN], in test [1], the MCC is more than 400 µg/mL. The EC50 – broadly, the concentration that produces a half-maximal response – in test [2] was 240 µg/mL (≈ 983 µM); in test [3], 48 µg/mL (≈ 197 µM); in test [4], 240 µg/mL (≈ 983 µM); in test [5] it was 48 µg/mL (≈ 197 µM); in test [6], 240 µg/mL (≈ 983 µM); in test [7], more than 400 µg/mL.
As to `O=c1[nH]c(=O)n([C@@H]2CO[C@H](CO)C2)cc1/C=C/Br`, the MCC in test [1] was more than 400 µg/mL. Moreover, the EC50 is 9.6 µg/mL (≈ 30.3 µM) in test [2]; 2.6 µg/mL (≈ 8.2 µM) in test [3]; more than 400 µg/mL in test [4]; 1.9 µg/mL (≈ 5.99 µM) in test [5]; more than 400 µg/mL in test [6]; more than 400 µg/mL in test [7].
`O=c1[nH]c(=O)n([C@H]2C[C@H](O)[C@@H](CO)O2)cc1/C=C/Br` [BRIVUDINE] displayed an MCC in test [1] of more than 400 µg/mL. Moreover, the EC50 was 0.026 µg/mL (≈ 0.078 µM) in test [2]; 0.026 µg/mL (≈ 0.078 µM) in test [3]; 240 µg/mL (≈ 720 µM) in test [4]; 0.026 µg/mL (≈ 0.078 µM) in test [5]; 1.9 µg/mL (≈ 5.7 µM) in test [6]; more than 400 µg/mL in test [7].
Regarding `Nc1nc2c(ncn2COCCO)c(=O)[nH]1` [ACYCLOVIR], the MCC in test [1] was more than 400 µg/mL. The concentration for a half-maximal effect (EC50) in test [2] is 0.077 µg/mL (≈ 0.342 µM); in test [3] it was 0.077 µg/mL (≈ 0.342 µM); in test [4], 48 µg/mL (≈ 213 µM); in test [5], 0.077 µg/mL (≈ 0.342 µM); in test [6], more than 400 µg/mL; in test [7], more than 400 µg/mL.
Take `Nc1nc2c(ncn2COC(CO)CO)c(=O)[nH]1` [GANCICLOVIR]: in test [1], the MCC is more than 100 µg/mL. Moreover, the EC50 in test [2] is 0.019 µg/mL (≈ 0.0744 µM); in test [3], 0.019 µg/mL (≈ 0.0744 µM); in test [4] it was 2.4 µg/mL (≈ 9.4 µM); in test [5], 0.019 µg/mL (≈ 0.0744 µM); in test [6], more than 100 µg/mL; in test [7], more than 100 µg/mL.
